From ChEMBL document CHEMBL1131567, “Ethnobotanical-directed discovery of the antihyperglycemic properties of cryptolepine: its isolation from Cryptolepis sanguinolenta, synthesis, and in vitro and in vivo activities” (1998)
Values joined by “and” are separate entries in the source; they are usually repeats but may differ in a detail not shown here. Equal values may be shown once.

Legend:
Mus musculus [1] = species on record: Mus musculus; assay: Food intake in db/db Mice expressed as gram/mouse/day and the observation made is after 48 hr.; assay type: functional
In short: (§1)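 Male C57BL/Ks-db/db mice, 8-9 weeks old, housed 4/cage at 22 °C with chow and water ad libitum. Mice with tail-vein plasma glucose of 350-600 mg/dL were grouped at eight per group with matched mean glucose. Oral gavage once daily for 1 or 2 days at 30 or 100 mg/kg, with vehicle control. Body weight and cage food consumption measured after 24-27 h.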

Mus musculus [2] = assay: Mean body weight expressed as grams/mouse at 0hrs, when given at 100 mg/kg; assay type: functional; in short: as §1
Mus musculus [3] = assay: Mean body weight expressed as grams/mouse at 24hrs, when given at 100 mg/kg; assay type: functional; in short: as §1
Mus musculus [4] = assay: In vivo plasma glucose lowering in db/db mice, given at 100 mg/kg in mouse, after 3 hr
Mus musculus [5] = assay: In vivo plasma glucose lowering in db/db mice, given at 100 mg/kg in mouse, after 24 hr
Mus musculus [6] = assay: Food intake in C57BL/ks Mice expressed as gram/mouse/day and the observation made at 0 -24 Hrs, when administered at a dose of 30 mg/kg; assay type: functional
In short: (§2)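 Lean C57BL/ks mice dosed at 30 mg/kg/day, with vehicle control, n = 8. Plasma glucose measured predose and on day 3. Body weight recorded at 0, 24 and 48 h; food intake per mouse per day over 0-24 and 24-48 h. Vehicle comparison by Student's t-test.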

Mus musculus [7] = assay: Food intake in C57BL/ks Mice expressed as gram/mouse/day and the observation made at 24-48 Hrs, when administered at a dose of 30 mg/kg; assay type: functional; in short: as §2
Mus musculus [8] = assay: Food intake in db/db Mice expressed as gram/mouse/day and the observation made at 0 - 24 Hrs, in db/db mice administered at a dose of 20 mg/kg; assay type: functional
Mus musculus [9] = assay: Food intake in db/db Mice expressed as gram/mouse/day and the observation made at 0 - 24 Hrs, in db/db mice administered at a dose of 30 mg/kg; assay type: functional; in short: as §1
Mus musculus [10] = assay: Food intake in db/db Mice expressed as gram/mouse/day and the observation made at 24 - 48 Hrs, in db/db mice administered at a dose of 20 mg/kg; assay type: functional
Mus musculus [11] = assay: Food intake in db/db Mice expressed as gram/mouse/day and the observation made at 24 - 48 Hrs, in db/db mice administered at a dose of 30 mg/kg; assay type: functional; in short: as §1
Mus musculus [12] = species on record: Mus musculus; assay: Food intake in db/db Mice expressed as gram/mouse/day and the observed after 48 hr.; assay type: functional; in short: as §1
Mus musculus [13] = assay: Mean body weight expressed as grams/mouse (C57BL/ks) at 48hrs, when given at 30 mg/kg; assay type: functional; in short: as §2
Mus musculus [14] = assay: Compound was evaluated for the in vivo effects on plasma glucose concentrations in db/db mice administered at a dose of 20 mg/kg mean body weight expressed as grams/mouse at 0 hr; assay type: functional
Mus musculus [15] = assay: Compound was evaluated for the in vivo effects on plasma glucose concentrations in db/db mice administered at a dose of 20 mg/kg mean body weight expressed as grams/mouse at 24 hr; assay type: functional
Mus musculus [16] = assay: Compound was evaluated for the in vivo effects on plasma glucose concentrations in db/db mice administered at a dose of 30 mg/kg mean body weight expressed as grams/mouse at 0 hr; assay type: functional; in short: as §1
Mus musculus [17] = assay: Compound was evaluated for the in vivo effects on plasma glucose concentrations in db/db mice administered at a dose of 30 mg/kg mean body weight expressed as grams/mouse at 24 hr; assay type: functional; in short: as §1
Mus musculus [18] = assay: Mean body weight expressed as grams/mouse (C57BL/ks) at 0hrs, when given at 30 mg/kg; assay type: functional; in short: as §2
Mus musculus [19] = assay: Mean body weight expressed as grams/mouse (C57BL/ks) at 24hrs, when given at 30 mg/kg; assay type: functional; in short: as §2
Mus musculus [20] = assay: Effect when given at 30 mg/kg in (C57BL/ks) mouse,Predose; assay type: functional; in short: as §2
Mus musculus [21] = assay: Effect when given at 30 mg/kg in (C57BL/ks) mouse, after day 3; assay type: functional; in short: as §2
Mus musculus [22] = assay: Effect when given at 30 mg/kg in (db/db)mice,3 days postdose; assay type: functional
In short: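 db/db mice, eight per group with matched initial glucose, dosed orally by gavage once daily with vehicle or 30 mg/kg. Tail-vein blood taken predose and 3 h postdosing. Plasma glucose measured colorimetrically by glucose oxidase assay. Groups compared with vehicle by ANOVA and Fisher's post-hoc test.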

Rattus norvegicus [23] = assay: […] effect of drug administration on Body weight in Fructose fed STZ-treated rats, after 24 hr (Treatment group - Fructose/STZ + cryptoline HCl, 30 mg/kg); assay type: functional; conditions: in the assay text read “on day 3” for “after 24 hr”
In short: (§3)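 Male Sprague-Dawley rats, 8 weeks old, given STZ 55 mg/kg iv and a 60% fructose diet for 1 week. Rats with serum glucose of 250-350 mg/dL were sorted into matched groups (n = 14). Oral gavage once daily for 3 days with vehicle or 30 mg/kg in 2% DMSO, 10 mL/kg. Noninjected chow-fed vehicle controls (n = 19). Body weight and cage food consumption recorded daily.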

Rattus norvegicus [24] = assay: […] effect of drug administration on Body weight in Fructose fed STZ-treated rats, pre dose ((Treatment group - Fructose/STZ + cryptoline HCl, 30 mg/kg); assay type: functional; in short: as §3
Rattus norvegicus [25] = assay: […] effect of drug administration on food consumption in Fructose fed STZ-treated rats (Treatment group - Fructose/STZ + cryptoline HCl, 30 mg/kg); assay type: functional; in short: as §3

`Cn1c2ccccc2c2nc3ccccc3cc21` gave a Food intake (Mus musculus [1]) of 4.4 g mouse-1 day-1, a Mean body weight (Mus musculus [2]) of 41.4 g mouse-1 and a Mean body weight (Mus musculus [3]) of 42 g mouse-1. It also gave a Change of predose (Mus musculus [4]) of 15.3% and a Change of predose (Mus musculus [5]) of 14.1%.
For `C[n+]1c2ccccc2cc2[n-]c3ccccc3c21.Cl` [CRYPTOLEPINE HYDROCHLORIDE], the Food intake (Mus musculus [6]) was 2.7 g mouse-1 day-1, the Food intake (Mus musculus [7]) was 2.3 g mouse-1 day-1 and the Food intake (Mus musculus [8]) was 3.3 g mouse-1 day-1. For the same molecule, the Food intake (Mus musculus [9]) was 2.4 g mouse-1 day-1, the Food intake (Mus musculus [10]) was 3.8 g mouse-1 day-1 and the Food intake (Mus musculus [11]) was 2.4 g mouse-1 day-1. The Food intake (Mus musculus [12]) was 0.9 g mouse-1 day-1, the Mean body weight (Mus musculus [13]) was 22.7 g mouse-1 and the Mean body weight (Mus musculus [14]) was 38 g mouse-1 and 37.4 g mouse-1. For the same molecule, the Mean body weight (Mus musculus [15]) was 37.9 g mouse-1, the Mean body weight (Mus musculus [16]) was 37 g mouse-1 and 35.5 g mouse-1 and the Mean body weight (Mus musculus [17]) was 36.9 g mouse-1. The Mean body weight (Mus musculus [2]) was 41 g mouse-1, the Mean body weight (Mus musculus [3]) was 39.8 g mouse-1 and the Mean body weight (Mus musculus [18]) was 23.7 g mouse-1. It also gave a Mean body weight (Mus musculus [19]) of 23.3 g mouse-1, a Change of predose (Mus musculus [20]) of 184 mg/dL and a Change of predose (Mus musculus [21]) of 171 mg/dL. For the same molecule, the Change of predose (Mus musculus [22]) was 358 mg/dL, the Body weight (Rattus norvegicus [23]) was 223 g and the Body weight (Rattus norvegicus [24]) was 201 g. It also gave a Food intake (Rattus norvegicus [25]) of 18 g/day, a Change of predose (Mus musculus [4]) of -16.4% and a Change of predose (Mus musculus [5]) of -43.1%.
With `C[n+]1c2ccccc2cc2[n-]c3ccccc3c21` [CRYPTOLEPINE] the Food intake (Mus musculus [1]) was 1 g mouse-1 day-1, the Mean body weight (Mus musculus [2]) was 39.4 g mouse-1 and the Mean body weight (Mus musculus [3]) was 38.7 g mouse-1. For the same molecule, the Change of predose (Mus musculus [4]) was -19.7% and the Change of predose (Mus musculus [5]) was -30%.
Molecule `C[n+]1c2ccccc2cc2[nH]c3ccccc3c21.[I-]` [CRYPTOLEPTINE IODIDE] has a Food intake (Mus musculus [1]) of 1 g mouse-1 day-1, a Mean body weight (Mus musculus [2]) of 42.7 g mouse-1 and a Mean body weight (Mus musculus [3]) of 41.9 g mouse-1. It also gave a Change of predose (Mus musculus [4]) of -11.5% and a Change of predose (Mus musculus [5]) of -22.5%.
